Laboratory results reported in PubChem BioAssay.
Activity calls are given as the source filed them.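 The calls were made as follows, unless noted: active = viability at or under a set limit in both replicates, limit being median viability minus 3 SD (cut at about 48% in these data, passing the limit was not always enough); inconclusive = at or under the limit in just one replicate; inactive = at or above the limit in both replicates.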

Key:
[1] = reducers of endogenous Her2 protein level, primary screen, SKBR3 breast tumor cells, AlphaScreen, ATP viability (AID 461;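 active = Her2 level under about 52% in both replicate screens, with viability over 70% of control, limit read from the data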;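 as to Her2 level: lower value means less Her2 protein in the cells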;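 as to viability: percent of carrier control wells set as 100% viability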); conditions: 18-24 h, measured here: SKBR3 viability, ATP luminescence, at 10 µM
[2] = target: Receptor tyrosine-protein kinase erbB-2 (Homo sapiens) (UniProt P04626); assay: as above; conditions: 18-24 h, at 10 µM, stronger effect = lower value
[3] = SK-BR-3 cell growth inhibitors, pilot screen, 24 h, human (AID 572;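 active = viability at or below 10% of carrier control in both of two separate runs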;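 also: compound exposure lasted between 18 and 24 h rather than exactly 24 h; 100% = carrier-treated control wells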); conditions: SK-BR-3 viability, CellTiter-Glo luminescence, at 10 µM, stronger effect = lower value
[4] = HUVEC growth inhibition – cell-based, human, primary screen (AID 575;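 active = viability at or below 30% in both replicate assays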;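 also: 100% = median of untreated cell wells with 0.1% DMSO on each plate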); conditions: HUVEC proliferation, CellTiter-Glo luminescence, 72 h; at 10 µM; stronger effect = lower value
Outline: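 system = HUVEC primary cells | amount = 1250 cells/well | buffer or medium = supplemented EBM, 2% fetal bovine serum | dosing = single-point 10 µM, DMSO 0.1% final | times = 72 h compound incubation | detection = CTG luminescence | read-out = % viability relative to median vehicle-well signal on each plate | control set = vehicle and MePR control wells | format = collagen-coated 384-well format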

[5] = growth inhibitors of H69AR lung tumor, primary screen, human, duplicate replicates (AID 580); conditions: H69AR lung tumor cells viability, ATP luminescence, 72 h; at 10 µM; stronger effect = lower value;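 also: 100% = mean luminescence of untreated wells and 0% = no signal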
[6] = reversal of MRP1-mediated doxorubicin resistance, pilot screen, H69AR cells, doxorubicin co-treatment (AID 601;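 active = viability loss from added drug above about 55%, and viability with drug at most 40%, in both replicates, limit read from the data, passing the limit was not always enough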); conditions: CellTiter-Glo, 72 h, at 10 µM; for differential viability (reversal): stronger effect = higher value
[7] = 384-well plate pilot, post-Golgi transport modulator project, inhibition of yeast transport mutant growth (AID 636; in the data active = inhibition above about 31%); conditions: absorbance 615 nm, about 18 h, stronger effect = higher value
[8] = growth suppression of yeast trafficking mutant, preliminary HTS, modulators of trafficking downstream of Golgi apparatus project, 1536-format plate, OD 615 nm (AID 637; in the data active = inhibition above about 30%); conditions: yeast transport mutant growth, absorbance 615 nm, 18 h; stronger effect = higher value
[9] = H69AR cells + 2 uM doxorubicin, measured here: viability with 2 uM doxorubicin, stronger effect = lower value
[10] = H69AR cells, compound alone cytotoxicity

Chain of Receptor tyrosine-protein kinase erbB-2 (Homo sapiens) (P04626 whole entry, looked up): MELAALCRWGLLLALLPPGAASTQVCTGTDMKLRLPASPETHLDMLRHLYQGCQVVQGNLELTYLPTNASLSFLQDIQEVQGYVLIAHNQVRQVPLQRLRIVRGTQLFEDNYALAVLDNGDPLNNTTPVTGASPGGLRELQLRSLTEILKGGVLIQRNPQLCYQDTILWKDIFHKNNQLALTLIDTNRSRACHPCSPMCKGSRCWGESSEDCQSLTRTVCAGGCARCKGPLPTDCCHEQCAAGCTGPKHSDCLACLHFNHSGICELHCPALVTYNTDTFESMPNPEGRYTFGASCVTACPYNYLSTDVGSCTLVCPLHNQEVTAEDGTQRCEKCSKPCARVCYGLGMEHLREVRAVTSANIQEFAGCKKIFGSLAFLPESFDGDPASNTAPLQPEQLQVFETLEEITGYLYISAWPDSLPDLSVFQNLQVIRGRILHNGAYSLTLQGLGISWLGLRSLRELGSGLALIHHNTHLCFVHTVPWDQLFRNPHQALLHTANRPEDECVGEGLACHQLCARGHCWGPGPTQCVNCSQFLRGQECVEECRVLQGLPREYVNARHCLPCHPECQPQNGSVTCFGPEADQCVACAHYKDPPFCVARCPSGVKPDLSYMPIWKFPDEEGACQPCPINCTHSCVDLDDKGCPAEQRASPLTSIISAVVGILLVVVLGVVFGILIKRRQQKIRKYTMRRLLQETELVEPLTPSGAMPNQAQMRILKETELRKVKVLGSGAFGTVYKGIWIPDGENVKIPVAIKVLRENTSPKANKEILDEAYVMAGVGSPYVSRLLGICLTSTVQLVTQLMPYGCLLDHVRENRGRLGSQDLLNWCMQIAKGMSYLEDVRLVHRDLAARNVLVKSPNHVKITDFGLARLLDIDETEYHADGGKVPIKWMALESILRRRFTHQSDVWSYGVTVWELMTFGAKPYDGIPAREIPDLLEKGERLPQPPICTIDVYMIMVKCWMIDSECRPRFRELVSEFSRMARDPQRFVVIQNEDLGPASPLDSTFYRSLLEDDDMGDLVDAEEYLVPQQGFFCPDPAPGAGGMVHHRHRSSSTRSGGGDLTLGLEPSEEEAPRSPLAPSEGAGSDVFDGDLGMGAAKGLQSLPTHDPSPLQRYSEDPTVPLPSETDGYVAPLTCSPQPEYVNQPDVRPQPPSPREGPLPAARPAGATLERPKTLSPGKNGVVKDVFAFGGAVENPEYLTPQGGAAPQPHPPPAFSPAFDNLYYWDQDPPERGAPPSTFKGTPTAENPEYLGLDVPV

SMILES	viability [1]	Her2 level [2]	viability [3]	viability [4]	viability [5]	differential viability (reversal) ([6]; H69AR cells + 2 uM doxorubicin)	viability [6, 9]	viability [6, 10]	inhibition [7]	inhibition [8]
NC(=O)C1(N2CCCCC2)CCN(C2CC(=O)N(Cc3cccs3)C2=O)CC1 (stereo not given)	112%	103% (inactive)	112% (inactive)	101% (inactive)	98% (inactive)	6.76% (inactive)	91.3%	98%	-4.74% (inactive)	-0.48% (inactive)
CCc1nnc(NC(=O)C2CCCN2S(=O)(=O)c2ccc(C)cc2)s1 (stereo not given)	91.5%	89.5% (inactive)	91.5% (inactive)	117% (inactive)	117% (inactive)	5.4% (inactive)	112%	117%	-6.35% (inactive)	6.07% (inactive)
C=CCN1C(=O)C2(C(C#N)=C(N)Oc3n[nH]c(CCC)c32)c2ccccc21 (stereo not given)	108%	103% (inactive)	108% (inactive)	100% (inactive)	87.8% (inactive)	2.95% (inactive)	84.8%	87.8%	-4.55% (inactive)	0% (inactive)
CCn1cc(C(=O)N=c2sc3ccccc3n2C)c(=O)c2ccc(C)nc21	92.5%	84.5% (inactive)	92.5% (inactive)	80.3% (inactive)	95.7% (inactive)	7.91% (inactive)	87.8%	95.7%	1.41% (inactive)	-2.83% (inactive)
CCc1nc(C)c(C#N)c2cc(OC)c(OC)cc12	103%	90% (inactive)	103% (inactive)	77.8% (inactive)	82.4% (inactive)	8.46% (inactive)	74%	82.4%	-0.91% (inactive)	3.93% (inactive)
Cn1c(Cc2csc(N)n2)nnc1SCC(=O)NCc1ccccc1	93%	99.5% (inactive)	93% (inactive)	114% (inactive)	100% (inactive)	-11.2% (inactive)	111%	100%	0.39% (inactive)	-4.52% (inactive)
O=C(Cn1nc(C(F)(F)F)c2c1CCCC2)NCCN1CCOCC1	110%	89% (inactive)	110% (inactive)	108% (inactive)	91.5% (inactive)	4.05% (inactive)	87.5%	91.5%	-1.18% (inactive)	3.93% (inactive)
CC(=O)N1CCc2cc(S(=O)(=O)NC(C(=O)NCc3ccccc3)C(C)C)ccc21 (stereo not given)	97%	95.5% (inactive)	97% (inactive)	94.6% (inactive)	102% (inactive)	12.1% (inactive)	90.1%	102%	-2.5% (inactive)	-10% (inactive)
CCN(CC)C(=O)CSc1nnc([C@@H](N)Cc2ccccc2)o1	82%	106% (inactive)	82% (inactive)	98.5% (inactive)	98.2% (inactive)	3.4% (inactive)	94.8%	98.2%	-1.87% (inactive)	35.4% (active)
Cc1nnc(SCC(=O)N2CCN(S(=O)(=O)c3ccccc3)CC2)[nH]c1=O	109%	98.5% (inactive)	109% (inactive)	109% (inactive)	107% (inactive)	15.5% (inactive)	91.2%	107%	-6.67% (inactive)	-2.9% (inactive)
Brc1ccc(-c2cn3cccnc3n2)cc1	130%	97.5% (inactive)	130% (inactive)	86.3% (inactive)	104% (inactive)	6.97% (inactive)	97.1%	104%	-3.87% (inactive)	0.97% (inactive)
Cc1c(NS(=O)(=O)c2ccc3c(c2)c(=O)n(C)c(=O)n3C)c(=O)n(-c2ccccc2)n1C	99.5%	85.5% (inactive)	99.5% (inactive)	77.8% (inactive)	95.7% (inactive)	6.11% (inactive)	89.6%	95.7%	-4.4% (inactive)	7.7% (inactive)
O=C(CN1CCCCCC1)OCCN=C1NS(=O)(=O)c2ccccc21	108%	96.5% (inactive)	108% (inactive)	88.1% (inactive)	113% (inactive)	22.9% (inactive)	89.8%	113%	-2.21% (inactive)	-6.51% (inactive)
O=C(O)CN1C(=O)CNC1=O	98%	93.5% (inactive)	98% (inactive)	99.2% (inactive)	97.6% (inactive)	2.41% (inactive)	95.2%	97.6%	-4.86% (inactive)	7.21% (inactive)
O=c1cnnc(NCc2ccccc2)[nH]1	88.5%	108% (inactive)	88.5% (inactive)	106% (inactive)	103% (inactive)	11.8% (inactive)	91.5%	103%	-5.79% (inactive)	-5.33% (inactive)
O=C(Cn1cnc2c(oc3ccccc32)c1=O)N1CCN(c2ccccc2)CC1	95%	91.5% (inactive)	95% (inactive)	91.6% (inactive)	84.9% (inactive)	-2.86% (inactive)	87.7%	84.9%	-0.66% (inactive)	3.65% (inactive)

SMILES	viability [1]	Her2 level [2]	viability [3]	viability [4]	viability [5]	differential viability (reversal) ([6]; H69AR cells + 2 uM doxorubicin)	viability [6, 9]	viability [6, 10]	inhibition [7]	inhibition [8]
COc1cccc(-c2nnc3sc(-c4ccc(C)cc4)nn23)c1	103%	81% (inactive)	103% (inactive)	57% (inactive)	17.3% (active)	-61.5% (inactive)	78.8%	17.3%	-5.92% (inactive)	-4.03% (inactive)
COc1ccc2nc(CC(C)(C)CC(=O)O)c[n+]([O-])c2c1	109%	95.5% (inactive)	109% (inactive)	106% (inactive)	99.2% (inactive)	9.58% (inactive)	89.6%	99.2%	-2.7% (inactive)	5.08% (inactive)
COCc1ccccc1Cn1cnc2c1c(=O)n(C)c(=O)n2C	99%	77.5% (inactive)	99% (inactive)	85.8% (inactive)	101% (inactive)	8.8% (inactive)	92.7%	101%	-5% (inactive)	0.49% (inactive)
CCOC(=O)c1cc2sc(C)cc2n1C(C)C(=O)OCC (stereo not given)	97.5%	79% (inactive)	97.5% (inactive)	95.8% (inactive)	86.3% (inactive)	-6.21% (inactive)	92.5%	86.3%	-3.6% (inactive)	1.8% (inactive)
CCC(=O)Nc1ccc(F)c(Cl)c1	108%	99% (inactive)	108% (inactive)	97.9% (inactive)	94.7% (inactive)	3.67% (inactive)	91.1%	94.7%	-6.53% (inactive)	3.71% (inactive)
O=C(OCc1nnc(-c2ccccc2)o1)c1ccc(S(=O)(=O)NCc2ccco2)cc1	99.5%	98% (inactive)	99.5% (inactive)	99.6% (inactive)	53.6% (inactive)	-6.69% (inactive)	60.3%	53.6%	-4.87% (inactive)	-6.36% (inactive)
CCCC(=O)Nc1ccc2oc(-c3cccnc3)nc2c1	109%	94% (inactive)	109% (inactive)	93.6% (inactive)	88.5% (inactive)	-7.42% (inactive)	96%	88.5%	-4% (inactive)	10% (inactive)
O=C(OCc1cc2ccccc2[nH]c1=O)c1ccncc1	90.5%	89% (inactive)	90.5% (inactive)	76.4% (inactive)	79.2% (inactive)	-10.5% (inactive)	89.7%	79.2%	-4.34% (inactive)	-2.74% (inactive)
CCOC(=O)CN1CC23C=CC(O2)C(C(=O)Nc2ccc(OC)cc2OC)C3C1=O (stereo not given)	99%	99% (inactive)	99% (inactive)	93.7% (inactive)	98.9% (inactive)	5.06% (inactive)	93.9%	98.9%	-0.77% (inactive)	1.83% (inactive)
CCOc1ccccc1-n1c(SCC(=O)NCc2ccco2)nnc1-c1ccncc1	87%	90% (inactive)	87% (inactive)	90.4% (inactive)	75.6% (inactive)	39.9% (inactive)	35.7%	75.6%	-7.47% (inactive)	-0.48% (inactive)
COc1ccc(-n2c(SCC(=O)Nc3ccc(C(=O)O)cc3)nnc2-c2cccs2)cc1	112%	94% (inactive)	112% (inactive)	99.4% (inactive)	109% (inactive)	15.2% (inactive)	93.4%	109%	-1.97% (inactive)	-4.36% (inactive)
COc1ccccc1CN1CC(C(=O)N2CCN(c3ccc(F)cc3)CC2)CC1=O (stereo not given)	92%	86% (inactive)	92% (inactive)	98% (inactive)	88.8% (inactive)	-3.51% (inactive)	92.3%	88.8%	-2.24% (inactive)	11.5% (inactive)
CCCn1c2ccccc2c2nnc(SCC(=O)OCC)nc21	95%	78.5% (inactive)	95% (inactive)	88.8% (inactive)	91.2% (inactive)	11% (inactive)	80.2%	91.2%	-0.66% (inactive)	3.64% (inactive)
CCOC(=O)N1CCC(N2C(=O)c3ccccc3C2Nc2ccc3c(C)cc(=O)oc3c2)CC1 (stereo not given)	76%	105% (inactive)	76% (inactive)	115% (inactive)	83.4% (inactive)	13.9% (inactive)	69.5%	83.4%	-1.79% (inactive)	-2.67% (inactive)
COc1ccc(CCNC(=O)c2ccc(N3CCCC3=O)cc2)cc1OC	102%	108% (inactive)	102% (inactive)	103% (inactive)	92.1% (inactive)	12.3% (inactive)	79.8%	92.1%	-5.84% (inactive)	4.92% (inactive)
CCCCP(=O)(CCCC)c1ccccc1C(=O)O	110%	104% (inactive)	110% (inactive)	90% (inactive)	107% (inactive)	12.9% (inactive)	94.2%	107%	1.82% (inactive)	-2.46% (inactive)
